Data from ChEMBL document CHEMBL3808293, “Antiproliferative activity and apoptosis inducing effects of nitric oxide donating derivatives of evodiamine” (Bioorg Med Chem, 2016).
Each block holds one compound with its values, some of them ahead of it. Active and inactive are the calls of the source. The calls are words filed in the database; no cut-off is given here.

How the values were obtained:
[1] = Cell cycle arrest in human Bel7402 cells assessed as accumulation at G1 phase at 2 uM after 24 hrs by propidium iodide staining based flow cytometry (reference value: 43.13%); format: functional; details: Bel-7402
[2] = Cell cycle arrest in human Bel7402 cells assessed as accumulation at S phase at 2 uM after 24 hrs by propidium iodide staining based flow cytometry (reference value: 33.7%); format: functional; details: Bel-7402
Bel-7402 [3] = test: Induction of mitochondrial membrane depolarization in human Bel7402 cells after 72 hrs by JC-1 staining based flow cytometry; format: functional, cell-based
BGC-823 = test: Induction of NO release in human BGC823 cells at 100 uM incubated for 1 hr by Griess assay; format: functional
How it was run: (§1)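 Cells exposed to 100 μM compound; the methods give 150 min, the results text 1 h. Cell lysates mixed with Griess reagent 10 min at 37 °C, absorbance read at 540 nm. Nitrite quantified against a sodium nitrite standard curve; 0.4% DMSO-treated cells gave background. Mean ± SD of three independent experiments.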

[4] = Cell cycle arrest in human Bel7402 cells assessed as accumulation at G2 phase at 2 uM after 24 hrs by propidium iodide staining based flow cytometry (reference value: 23.17%); format: functional; details: Bel-7402
Bel-7402 [5] = test: Induction of apoptosis in human Bel7402 cells after 72 hrs by Annexin V-FITC/propidium iodide staining based flow cytometry; format: functional, cell-based
Bel-7402 [6] = test: Induction of mitochondrial membrane depolarization in human Bel7402 cells at 3 uM after 72 hrs by JC-1 staining based flow cytometry (reference value: 4.26%); format: functional
A549 = test: Antiproliferative activity against human A549 cells after 72 hrs by MTT assay; format: functional, cell-based; details: A549, 72 h
How it was run: (§2)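 Cells pre-incubated 24 h at 37 °C, 5% CO2, then exposed to compounds for 72 h. MTT (5 mg/mL solution) added for a further 4 h, formazan dissolved in DMSO, OD read at 570 nm. Negative reference 0.1% DMSO; evodiamine and 5-Fu as positive references. IC50 is the concentration inhibiting 50% of growth; mean ± SD of three independent experiments.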

Bel-7402 [7] = test: Induction of apoptosis in human Bel7402 cells assessed as live cells at 1 uM after 72 hrs by Annexin V-FITC/propidium iodide staining based flow cytometry (reference value: 88.31%); format: functional
Bel-7402 [8] = test: Induction of mitochondrial membrane depolarization in human Bel7402 cells at 1 uM after 72 hrs by JC-1 staining based flow cytometry (reference value: 4.26%); format: functional
Bel-7402 [9] = test: Induction of apoptosis in human Bel7402 cells assessed as increase in caspase-8 expression at 1 to 3 uM after 72 hrs by Western blot analysis; format: functional, cell-based
How it was run: (§3)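 Bel-7402 cells exposed to different doses for 72 h, lysed, and protein content determined. Lysates separated on 10% SDS-PAGE and transferred to nitrocellulose. Membranes probed with monoclonal primary antibodies, then HRP-conjugated secondary antibodies, with ECL detection.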

Bel-7402 [10] = test: Induction of apoptosis in human Bel7402 cells assessed as down regulation of Bcl-2 expression at 1 to 3 uM after 72 hrs by Western blot analysis; format: functional, cell-based; how it was run: as §3
Bel-7402 [11] = test: Induction of apoptosis in human Bel7402 cells assessed as late apoptotic cells at 2 uM after 72 hrs by Annexin V-FITC/propidium iodide staining based flow cytometry (reference value: 2.55%); format: functional
Bel-7402 [12] = test: Induction of apoptosis in human Bel7402 cells assessed as early apoptotic cells at 2 uM after 72 hrs by Annexin V-FITC/propidium iodide staining based flow cytometry (reference value: 6.66%); format: functional
[13] = Cell cycle arrest in human Bel7402 cells assessed as accumulation at S phase at 3 uM after 24 hrs by propidium iodide staining based flow cytometry (reference value: 33.7%); format: functional; details: Bel-7402
[14] = Cell cycle arrest in human Bel7402 cells assessed as accumulation at G1 phase at 3 uM after 24 hrs by propidium iodide staining based flow cytometry (reference value: 43.13%); format: functional; details: Bel-7402
Bel-7402 [15] = test: Induction of apoptosis in human Bel7402 cells assessed as increase in caspase-9 expression at 1 to 3 uM after 72 hrs by Western blot analysis; format: functional, cell-based; how it was run: as §3
Bel-7402 [16] = test: Induction of apoptosis in human Bel7402 cells assessed as live cells at 3 uM after 72 hrs by Annexin V-FITC/propidium iodide staining based flow cytometry (reference value: 88.31%); format: functional
Bel-7402 [17] = test: Induction of apoptosis in human Bel7402 cells assessed as early apoptotic cells at 1 uM after 72 hrs by Annexin V-FITC/propidium iodide staining based flow cytometry (reference value: 6.66%); format: functional
Bel-7402 [18] = test: Induction of apoptosis in human Bel7402 cells assessed as late apoptotic cells at 1 uM after 72 hrs by Annexin V-FITC/propidium iodide staining based flow cytometry (reference value: 2.55%); format: functional
[19] = Cell cycle arrest in human Bel7402 cells assessed as accumulation at G1 phase at 1 uM after 24 hrs by propidium iodide staining based flow cytometry (reference value: 43.13%); format: functional; details: Bel-7402
Bel-7402 [20] = test: Induction of apoptosis in human Bel7402 cells assessed as increase in caspase-3 expression at 1 to 3 uM after 72 hrs by Western blot analysis; format: functional, cell-based; how it was run: as §3
Bel-7402 [21] = test: Induction of apoptosis in human Bel7402 cells assessed as increase in cytochrome-C level at 1 to 3 uM after 72 hrs by Western blot analysis; format: functional, cell-based; how it was run: as §3
[22] = Antiproliferative activity against human BGC823 cells after 72 hrs by MTT assay; format: functional, cell-based; details: BGC-823, 72 h; how it was run: as §2
Bel-7402 [23] = test: Induction of mitochondrial membrane depolarization in human Bel7402 cells at 2 uM after 72 hrs by JC-1 staining based flow cytometry (reference value: 4.26%); format: functional
[24] = Induction of apoptosis in human Bel7402 cells assessed as upregulation of Bax expression at 1 to 3 uM after 72 hrs by Western blot analysis; format: functional, cell-based; details: Bel-7402; how it was run: as §3
Bel-7402 [25] = test: Induction of apoptosis in human Bel7402 cells assessed as necrotic cells at 3 uM after 72 hrs by Annexin V-FITC/propidium iodide staining based flow cytometry (reference value: 2.48%); format: functional
Bel-7402 [26] = test: Induction of apoptosis in human Bel7402 cells assessed as necrotic cells at 1 uM after 72 hrs by Annexin V-FITC/propidium iodide staining based flow cytometry (reference value: 2.48%); format: functional
[27] = Cell cycle arrest in human Bel7402 cells assessed as accumulation at S phase at 1 uM after 24 hrs by propidium iodide staining based flow cytometry (reference value: 33.7%); format: functional; details: Bel-7402
Bel-7402 [28] = test: Induction of apoptosis in human Bel7402 cells assessed as live cells at 2 uM after 72 hrs by Annexin V-FITC/propidium iodide staining based flow cytometry (reference value: 88.31%); format: functional
Bel-7402 [29] = test: Induction of apoptosis in human Bel7402 cells assessed as early apoptotic cells at 3 uM after 72 hrs by Annexin V-FITC/propidium iodide staining based flow cytometry (reference value: 6.66%); format: functional
[30] = Cell cycle arrest in human Bel7402 cells assessed as accumulation at G2 phase at 1 uM after 24 hrs by propidium iodide staining based flow cytometry (reference value: 23.17%); format: functional; details: Bel-7402
[31] = Antiproliferative activity against human L02 cells after 72 hrs by MTT assay; format: cell-based; details: L02, 72 h; how it was run: as §2
Bel-7402 [32] = test: Induction of NO release in human Bel7402 cells at 100 uM incubated for 1 hr by Griess assay; format: functional; how it was run: as §1
[33] = Induction of apoptosis in human Bel7402 cells assessed as upregulation of FAS protein expression at 1 to 3 uM after 72 hrs by Western blot analysis; format: functional, cell-based; details: Bel-7402; how it was run: as §3
[34] = Cell cycle arrest in human Bel7402 cells assessed as accumulation at G2 phase at 3 uM after 24 hrs by propidium iodide staining based flow cytometry (reference value: 23.17%); format: functional; details: Bel-7402
L02 = test: Induction of NO release in human L02 cells at 100 uM incubated for 1 hr by Griess assay; format: functional; how it was run: as §1
Bel-7402 [35] = test: Induction of apoptosis in human Bel7402 cells assessed as late apoptotic cells at 3 uM after 72 hrs by Annexin V-FITC/propidium iodide staining based flow cytometry (reference value: 2.55%); format: functional
Bel-7402 [36] = test: Induction of apoptosis in human Bel7402 cells assessed as necrotic cells at 2 uM after 72 hrs by Annexin V-FITC/propidium iodide staining based flow cytometry (reference value: 2.48%); format: functional
[37] = Antiproliferative activity against human Bel7402 cells after 72 hrs by MTT assay; format: functional, cell-based; details: Bel-7402, 72 h; how it was run: as §2

IC50 (A549): 2310 nM
SMILES: CN1c2ccccc2C(=O)N2CCc3c(n(CCCCCCOc4no[n+]([O-])c4S(=O)(=O)c4ccccc4)c4ccccc34)C21 (stereo not drawn)
Activity [1]: 42.6% | Activity [2]: 47.3% | Activity (Bel-7402 [3]): Dose-dependent effect | Activity (BGC-823): 87.3 µM | Activity [4]: 10% | Activity (Bel-7402 [5]): Dose-dependent effect | Activity (Bel-7402 [6]): 44.37% | Activity (Bel-7402 [7]): 77.63% | Activity (Bel-7402 [8]): 13.5% | Activity (Bel-7402 [9]): Active | Activity (Bel-7402 [10]): Active | Activity (Bel-7402 [11]): 15.4% | Activity (Bel-7402 [12]): 20.98% | Activity [13]: 51.5% | Activity [14]: 42.6% | Activity (Bel-7402 [15]): Active | Activity (Bel-7402 [16]): 40.74% | Activity (Bel-7402 [17]): 15.92% | Activity (Bel-7402 [18]): 3.71% | Activity [19]: 44.9% | Activity (Bel-7402 [20]): Active | Activity (Bel-7402 [21]): Active | IC50 [22]: 70 nM | Activity (Bel-7402 [23]): 26.57% | Activity [24]: Active | Activity (Bel-7402 [25]): 6.69% | Activity (Bel-7402 [26]): 2.73% | Activity [27]: 39.3% | Activity (Bel-7402 [28]): 58.88% | Activity (Bel-7402 [29]): 24.37% | Activity [30]: 15.7% | IC50 [31]: > 100000 nM | Activity (Bel-7402 [32]): 82.2 µM | Activity [33]: Active | Activity [34]: 5.9% | Activity (L02): 26 µM | Activity (Bel-7402 [35]): 28.2% | Activity (Bel-7402 [36]): 4.74% | IC50 [37]: 2100 nM

IC50 (A549): 5850 nM
SMILES: CN1c2ccccc2C(=O)N2CCc3c(n(CCCOc4no[n+]([O-])c4S(=O)(=O)c4ccccc4)c4ccccc34)C21 (stereo not drawn)
Activity (BGC-823): 83.6 µM | IC50 [22]: 80 nM | IC50 [31]: 2350 nM | Activity (Bel-7402 [32]): 83.1 µM | Activity (L02): 16.4 µM | IC50 [37]: 6210 nM

IC50 (A549): 5320 nM
SMILES: CN1c2ccccc2C(=O)N2CCc3c(n(CCCOC(=O)CCC(=O)OCCOc4no[n+]([O-])c4S(=O)(=O)c4ccccc4)c4ccccc34)C21 (stereo not drawn)
Activity (BGC-823): 97.6 µM | IC50 [22]: 60 nM | IC50 [31]: 6380 nM | Activity (Bel-7402 [32]): 97 µM | Activity (L02): 18 µM | IC50 [37]: 4650 nM

IC50 (A549): 3040 nM
SMILES: CN1c2ccccc2C(=O)N2CCc3c(n(CCOC(=O)CCC(=O)OCCOc4no[n+]([O-])c4S(=O)(=O)c4ccccc4)c4ccccc34)C21 (stereo not drawn)
Activity (BGC-823): 93.5 µM | IC50 [22]: 20 nM | IC50 [31]: 17100 nM | Activity (Bel-7402 [32]): 88.7 µM | Activity (L02): 6.59 µM | IC50 [37]: 1540 nM

IC50 (A549): 230 nM
SMILES: CN1c2ccccc2C(=O)N2CCc3c(n(CCOc4no[n+]([O-])c4S(=O)(=O)c4ccccc4)c4ccccc34)C21 (stereo not drawn)
Activity (BGC-823): 78.8 µM | IC50 [22]: 20 nM | IC50 [31]: 20 nM | Activity (Bel-7402 [32]): 77.5 µM | Activity (L02): 18.5 µM | IC50 [37]: 550 nM
